Measurements from ChEMBL document CHEMBL4177574, “A novel class of Plasmodial ClpP protease inhibitors as potential antimalarial agents” (Bioorg Med Chem, 2017).
The source made the active and inactive calls. The calls are words filed in the database; no cut-off is given here. Where a SMILES comes first, the peptide text is derived from it. The star is where a group is joined. Cbz = O=C(OCc1ccccc1)*; OBn = c1ccc(CO*)cc1

Assays:
[1] = Inhibition of recombinant Plasmodium falciparum ClpP expressed in Escherichia coli BL21(DE3) using Suc-LLVY-AMC substrate incubated for 3 to 6 hrs by fluorimetric assay
Method in brief: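 The protease domain of PfClpP (aa 168–370) was His-tagged in pET28a, expressed in E. coli BL21(DE3) with 1 mM IPTG at 37 °C for 3–4 h, Ni-NTA purified and BCA quantified. Assay used 13 µM enzyme in 0.1 M sodium acetate pH 7.0 with 1.0 mM DTT and 50 µM Suc-LLVY-AMC final. AMC fluorescence (ex 355/em 460) was followed continuously for 3–6 h at RT; IC50 by curve fitting.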

Plasmodium falciparum [2] = experiment: Antimalarial activity against Plasmodium falciparum 3D7 assessed as inhibition of parasite growth incubated for 96 hrs in presence of 4% haematocrit by SYBR green dye based assay; format: functional, organism-based
Method in brief: (§1)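 P. falciparum 3D7 in RPMI with 0.5% albumax at 4% haematocrit, sorbitol-synchronized, starting parasitaemia ~1%. Compound added at final 0–100 µM, with DMSO in control wells. Growth ran 96 h and was read by SYBR green DNA-dye fluorescence. Triplicate wells, experiment repeated twice; IC50 derived from these.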

Plasmodium falciparum [3] = experiment: Inhibition of apicoplast development in ACP-GFP expressing Plasmodium falciparum D10 assessed as induction of round stump-like structures at 10 uM measured at 72 hrs post dose by DAPI dye based confocal laser-scanning microscopy; format: functional, organism-based
Method in brief: (§2)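 D10 ACP-GFP parasites were grown like 3D7 with 100 nM pyrimethamine, and ring stages (8–10 hpi) were treated with compound. Parasites were sampled at 36/40 hpi and 72 hpi, DAPI-stained at 2 µg/mL final for 30 min at 37 °C, and imaged by confocal microscopy for apicoplast GFP morphology.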

Plasmodium falciparum [4] = experiment: Inhibition of apicoplast development in ACP-GFP expressing Plasmodium falciparum D10 assessed as induction of round stump-like structures at 10 uM measured at 90 to 96 hrs post dose by DAPI dye based confocal laser-scanning microscopy; format: functional, organism-based
Plasmodium falciparum [5] = experiment: Inhibition of apicoplast growth in ACP-GFP expressing Plasmodium falciparum D10 at 10 uM measured during second cycle by DAPI dye based confocal laser-scanning microscopy; format: functional, organism-based; method in brief: as §2
Plasmodium falciparum [6] = experiment: Antimalarial activity against Plasmodium falciparum 3D7 assessed as reduction in mature schizonts formation after 60 hrs post infection; format: functional, organism-based
HeLa = experiment: Cytotoxic activity against human HeLa cells assessed as reduction in cell viability incubated for 48 hrs by MTT assay
Plasmodium falciparum [7] = experiment: Effect on nuclear division in ACP-GFP expressing Plasmodium falciparum D10 apicoplast at 10 uM measured at 96 hrs post dose by DAPI dye based confocal laser-scanning microscopy; format: functional, organism-based
Plasmodium falciparum [8] = experiment: Inhibition of apicoplast development in ACP-GFP expressing Plasmodium falciparum D10 at 10 uM measured during second cycle by DAPI dye based confocal laser-scanning microscopy; format: functional, organism-based; method in brief: as §2
Plasmodium falciparum [9] = experiment: Effect on apicoplast development in ACP-GFP expressing Plasmodium falciparum D10 at 10 uM measured during first cycle by DAPI dye based confocal laser-scanning microscopy; format: functional, organism-based; method in brief: as §2
[10] = Ratio of IC50 for inhibition of recombinant Plasmodium falciparum ClpP expressed in Escherichia coli BL21(DE3) to IC50 for antimalarial activity against Plasmodium falciparum 3D7
Plasmodium falciparum [11] = experiment: Antimalarial activity against Plasmodium falciparum 3D7 assessed as inhibition of parasite growth at 100 uM incubated for 96 hrs in presence of 4% haematocrit by SYBR green dye based assay; format: functional, organism-based; method in brief: as §1
[12] = Plasmodium falciparum, 3D7, 96 h, read-out: IC50

Row | Structure (SMILES) | IC50 [1] | Ki [1] | IC50 (Plasmodium falciparum [2]) | Ki ([1]; read-out: Ki) | IC50 (Plasmodium falciparum [2]; [12]) | other results
1 | CC(C)C1Cc2c(sc3nc(SCC(=O)NCc4ccccc4)n(CCc4ccccc4)c(=O)c23)CO1 (stereo unspecified) | > 100 µM | Not Active | Not Active | – | – | –
2 | Cc1cc(SCC(=O)NNC(=O)Cc2ccccc2)nc(SCC(=O)c2ccc(C#N)cc2)n1 | 37.4 µM | – | – | 15.3 µM | 12.4 µM | –
3 | O=C(COc1ccccc1)Nc1cc(NC(=O)COc2ccccc2)cc(C(=O)Nc2nccs2)c1 | 88 µM | – | Not Active | 36 µM | – | –
4 | O=C(NCCCc1ccccc1)c1cnc(SCC(=O)N2CCOCC2)n(Cc2ccccc2)c1=O | 46 µM | – | – | 18.8 µM | 11.7 µM | –
5 | Cc1cc(SCC(=O)NNC(=O)Cc2ccccc2)nc(SCCN2CCOCC2)n1 | 30.3 µM | – | – | 12.3 µM | 14.4 µM | –
6 | Cc1cc(SCC(=O)NNC(=O)Cc2ccccc2)nc(SCC(=O)N2CCOCC2)n1 | 28.8 µM | – | – | 11.8 µM | 17.3 µM | –
7 | CCc1ccc(CSc2ncc(Cl)c(C(=O)NCCC(=O)Nc3ccc(Cl)cc3)n2)cc1 | > 100 µM | Not Active | Not Active | – | – | –
8 | O=C(NCCCc1ccccc1)c1cnc(SCCN2CCOCC2)n(Cc2ccccc2)c1=O | 10.5 µM | – | – | 2.3 µM | 9 µM | Activity (Plasmodium falciparum [3]): Active; Activity (Plasmodium falciparum [4]): Active; growth inhibition (GI) (Plasmodium falciparum [5]): Active; Activity (Plasmodium falciparum [6]): Active; IC50 (HeLa): > 5000 µM; Activity (Plasmodium falciparum [7]): inactive; inhibition (Plasmodium falciparum [8]): Active; Activity (Plasmodium falciparum [9]): inactive
9 | COc1ccc(C(=O)CSc2ncc(C(=O)NCCCc3ccccc3)c(=O)n2Cc2ccccc2)cc1 | 45 µM | – | – | 18 µM | 2.4 µM | Ratio IC50 [10]: 20
10 | CCOC(=O)c1cnc(SCCN2CCOCC2)n(CC(=O)c2ccccc2)c1=O | 40 µM | – | – | 16 µM | 19 µM | –
11 | CCc1nnc(NC(=O)CSc2nnc(-c3cc4ccccc4cc3O)n2CCOC)s1 | 30 µM | – | – | 12.1 µM | 27 µM | –
12 | CCN(CC)c1ccc(C(=O)CSc2nc(C)cc(SCC(=O)NNC(=O)Cc3ccccc3)n2)cc1 | 28.3 µM | – | – | 11.6 µM | 12.1 µM | –
13 | CCOC(=O)c1cnc(SCCN2CCOCC2)[nH]c1=O | > 100 µM | Not Active | Not Active | – | – | –
14 | COc1ccc(C(=O)CSc2nc(C)cc(SCC(=O)NNC(=O)Cc3ccccc3)n2)cc1 | 34.7 µM | – | – | 14.2 µM | 11.8 µM | –
15 | CCCOc1ccc(-c2nn(-c3ccccc3)cc2/C=C2\SC(=S)N(CCc3ccccc3)C2=O)cc1F | > 100 µM | Not Active | Not Active | – | – | –
16 | CC(CCc1ccccc1)NC(=O)CSc1nc2sc3c(c2c(=O)n1CCc1ccccc1)CC(C(C)C)OC3 (stereo unspecified) | 23 µM | – | – | 9 µM | 25 µM | –

Row | Structure (SMILES) | IC50 [1] | Ki [1] | IC50 (Plasmodium falciparum [2]) | Ki ([1]; read-out: Ki) | IC50 (Plasmodium falciparum [2]; [12]) | other results
17 | O=C(CNC(=O)OCc1ccccc1)N[C@@H](CCC(=O)OCc1ccccc1)C(=O)OCc1ccccc1 (Cbz-Gly-Glu(OBn)-OBn) | > 100 µM | Not Active | Not Active | – | – | –
18 | O=C(CSc1nc(SCC(=O)NCc2ccco2)nc(SCC(=O)NCc2ccco2)n1)NCc1ccco1 | 92 µM | – | Not Active | 38 µM | – | –
19 | O=C(NCCCc1ccccc1)c1cnc(SCCN2CCOCC2)[nH]c1=O | 44 µM | – | – | 18 µM | 22 µM | –
20 | COc1cccc(NC(=O)CSc2nc3sc4c(c3c(=O)n2CCc2ccccc2)CC(C(C)C)OC4)c1 (stereo unspecified) | > 100 µM | Not Active | Not Active | – | – | –
21 | O=C(CSc1ncc(C(=O)NCCCc2ccccc2)c(=O)n1Cc1ccccc1)NNC(=O)Cc1ccccc1 | 72.6 µM | – | Not Active | 29.5 µM | – | inhibition (Plasmodium falciparum [11]): inactive
22 | O=C(O)c1cnc2n(c1=O)CC(c1ccccc1)=C(CN1CCOCC1)S2 | > 100 µM | Not Active | – | – | 11 µM | –
23 | CCOC(=O)CSc1ncc(C(=O)NCCCc2ccccc2)c(=O)n1Cc1ccccc1 | 58.3 µM | – | – | 23.8 µM | 15.9 µM | –
24 | N#Cc1ccc(C(=O)CSc2ncc(C(=O)NCCCc3ccccc3)c(=O)n2Cc2ccccc2)cc1 | > 100 µM | Not Active | – | – | 13.7 µM | –
25 | COc1ccc(CNC(=O)C(=O)N/N=C/c2ccc(CNS(=O)(=O)c3ccc(Br)cc3)o2)cc1 | > 100 µM | Not Active | Not Active | – | – | –
26 | Cc1cc(SCC(=O)NNC(=O)Cc2ccccc2)nc(SCC(=O)c2ccccc2)n1 | 26 µM | – | – | 11 µM | 75 µM | –
27 | CCN(CC)c1ccc(C(=O)CSc2ncc(C(=O)NCCCc3ccccc3)c(=O)n2Cc2ccccc2)cc1 | > 100 µM | Not Active | – | – | 9.2 µM | –
28 | O=C(CSc1ncc(C(=O)NCCCc2ccccc2)c(=O)n1Cc1ccccc1)c1ccccc1 | 24 µM | – | – | 10 µM | 20 µM | –
29 | CCCc1cc(=O)oc2cc(OCC(=O)N[C@@H](CSCc3ccccc3)C(=O)O)ccc12 | > 100 µM | Not Active | Not Active | – | – | –
30 | CCCCOc1ccc(-c2nn(-c3ccccc3)cc2/C=C(\C#N)C(=O)NCc2ccco2)c(C)c1 | > 100 µM | Not Active | Not Active | – | – | –
31 | O=C(CSc1ncc(C(=O)NCCCc2ccccc2)c(=O)n1Cc1ccccc1)c1ccc(O)cc1 | 53 µM | – | – | 21.6 µM | 9.2 µM | –
32 | CCOC(=O)c1cnc(SCC(=O)NNC(=O)Cc2ccccc2)[nH]c1=O | 42 µM | – | – | 17 µM | 82.5 µM | –
